From paper PMC3282045 (Biochemistry, 2012)
Changes are numbered by the printed parent chain. Names may count otherwise.

B1: human sulfite oxidase (HSO, human SO) (Homo sapiens; V531M) (protein)
chain: ESTHIYTKEEVSSHTSPETGIWVTLGSEVFDVTEFVDLHPGGPSKLMLAAGGPLEPFWALYAVHNQSHVRELLAQYKIGELNPEDKVAPTVETSDPYADDPVRHPALKVNSQRPFNAEPPPELLTENYITPNPIFFTRNHLPVPNLDPDTYRLHVVGAPGGQSLSLSLDDLHNFPRYEITVTLQCAGNRRSEMTQVKEVKGLEWRTGAISTARWAGARLCDVLAQAGHQLCETEAHVCFEGLDSDPTGTAYGASIPLARAMDPEAEVLLAYEMNGQPLPRDHGFPVRVVVPGVVGARHVKWLGRVSVQPEESYSHWQRRDYKGFSPSVDWETVDFDSAPSIQELPVQSAITEPRDGETVESGEVTIKGYAWSGGGRAVIRVDVSLDGGLTWQVAKLDGEEQRPRKAWAWRLWQLKAPVPAGQKELNIVCKAVDDGYNVQPDTVAPIWNLRGMLSNAWHRVHVYVSP
B2: human sulfite oxidase (HSO, human SO) (Homo sapiens) (protein)
chain: B1 chain with M452V
B3: human sulfite oxidase (HSO, human SO) (Homo sapiens; Y400N) (protein)
chain: B1 chain with Y321N, M452V
B4: human sulfite oxidase (HSO, human SO) (Homo sapiens; R529M/Y400N) (protein)
chain: B1 chain with Y321N, R450M, M452V

Assays:
[1] = molecular target: T1, human sulfite oxidase (HSO, human SO) (Homo sapiens, UniProt P51687); experiment: stopped-flow heme reduction; type: biochemical; conditions: read-out: Kd^sulfite; pH 8.5, 25 °C, anaerobic, no cyt c
T1 sequence (P51687 80-545): B1 chain with M452V
Outline: (§1)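 Recombinant enzyme expressed in E. coli TP1000 and purified. Anaerobic stopped-flow at 25 °C (dead-time <1.5 ms, 10 mm path), with argon-sparged solutions prepared in an anaerobic chamber. Enzyme at 0.3–0.8 μM was mixed with varied sulfite, no cyt c. Heme Soret change followed at 425 or 430 nm. Traces were fitted to single or double exponentials for kobs, then kobs versus sulfite fitted hyperbolically for kred and Kd.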

[2] = molecular target: T2, human sulfite oxidase (HSO, human SO) (Homo sapiens, UniProt P51687, R529Q); experiment: stopped-flow heme reduction; type: biochemical; conditions: read-out: Kd^sulfite; pH 8.5, 25 °C, anaerobic, no cyt c
T2 sequence (P51687 80-545 R529Q): B1 chain with R450Q, M452V
Outline: as §1

[3] = molecular target: T3, chicken sulfite oxidase (CSO, recombinant chicken SO) (Gallus gallus, UniProt P07850); experiment: steady-state cytochrome c reduction at […] nm; type: biochemical; conditions: read-out: Km^sulfite; pH 8.5, 25 °C, horse heart cyt c
T3 sequence (P07850 1-459): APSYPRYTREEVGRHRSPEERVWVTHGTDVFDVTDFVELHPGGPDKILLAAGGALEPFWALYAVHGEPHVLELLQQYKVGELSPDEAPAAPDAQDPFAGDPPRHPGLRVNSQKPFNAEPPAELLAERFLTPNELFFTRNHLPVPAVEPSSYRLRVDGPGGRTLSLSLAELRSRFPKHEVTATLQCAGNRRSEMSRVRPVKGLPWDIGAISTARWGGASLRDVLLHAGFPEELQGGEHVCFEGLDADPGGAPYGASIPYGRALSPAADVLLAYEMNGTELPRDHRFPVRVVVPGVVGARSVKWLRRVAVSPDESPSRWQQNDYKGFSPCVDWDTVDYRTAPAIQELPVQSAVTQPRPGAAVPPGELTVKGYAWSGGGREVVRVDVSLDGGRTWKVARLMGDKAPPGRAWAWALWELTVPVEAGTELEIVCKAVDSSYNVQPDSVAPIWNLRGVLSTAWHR

[4] = molecular target: T4, human sulfite oxidase (HSO, human SO) (Homo sapiens, UniProt P51687, R529M); experiment: stopped-flow heme reduction; type: biochemical; conditions: read-out: Kd^sulfite; pH 8.5, 25 °C, anaerobic, no cyt c
T4 sequence (P51687 80-545 R529M): B1 chain with R450M, M452V
Outline: as §1

purified protein [5] = substrate: O=S(O)O; experiment: purified protein; type: biochemical, Homo sapiens; conditions: pH 8.5, 25 °C, horse heart cyt c
purified protein [6] = substrate: O=[N+]([O-])O; experiment: purified protein; type: biochemical, Homo sapiens; conditions: pH 8.5, 25 °C, anaerobic, dithionite-reduced methyl viologen

Row | Molecule | Kd [1] | Kd [2] | Km [3] | Kd [4] | Km (purified protein [5]) | kcat (purified protein [5]) | Km (purified protein [6]) | kcat (purified protein [6])
1 | O=S(O)O [sulfite] | 6.72 µM | 227 µM | 8.53 µM | 73.4 µM |  |  |  | 
2 | B1 |  |  |  |  | 3.54 µM | 15.8 s⁻¹ |  | 
3 | B2 |  |  |  |  | 8.25 µM | 26.9 s⁻¹ | 43000 µM | < 0.1 s⁻¹
4 | B3 |  |  |  |  | 850 µM | 16.91 s⁻¹ |  | 
5 | B4 |  |  |  |  | 42990 µM | 1.42 s⁻¹ |  | 
